Experiments:
[1] = Stability assessed as compound degradation after 48 hrs by MALDI-TOF MS analysis in presence of Naja mossambica mossambica venom sPLA2; format: ADME
Procedure, shortened: (§1)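 Incubated with purified snake venom sPLA₂ at 37 °C, stirred and shielded from light, for 48 h. Extracts mixed with DHB matrix (DPPG included) and analysed by MALDI-TOF MS for remaining prodrug.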

HT-29 [2] = experiment: Cytotoxicity against human HT-29 cells after 48 hrs by MTT assay in presence of Agkistrodon piscivorus piscivorus venom sPLA2; format: functional, cell-based; conditions: HT-29, 48 h
Procedure, shortened: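 HT-29 cells (McCoy's 5A, 10% fetal calf serum) plated at 1 × 10⁴ cells/well 24 h before dosing. Liposomal prodrugs diluted in PBS, lipid concentration set by phosphorus analysis; snake venom sPLA₂ added to a final 5 nM. Cells exposed for 24 h, washed, then kept in complete medium another 48 h. Viability read by MTT, mean ± SD, n ≥ 3.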

HT-29 [3] = experiment: Cytotoxicity against human HT-29 cells after 48 hrs by MTT assay; format: functional, cell-based; conditions: HT-29, 48 h
Procedure, shortened: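 HT-29 cells grown in McCoy's 5A with 10% fetal calf serum and 1% Pen-Strep, seeded at 1 × 10⁴ cells/well 24 h before dosing. Tested with or without snake (Agkistrodon piscivorus piscivorus) venom sPLA₂ at 5 nM final. Exposure was 24 h, then a wash and 48 h in complete medium before MTT viability. Mean ± SD, n = 3 or more.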

[4] = Stability assessed as compound degradation after 48 hrs by MALDI-TOF MS analysis in presence of Agkistrodon piscivorus piscivorus venom sPLA2; format: ADME; procedure, shortened: as §1
COLO 205 = experiment: Cytotoxicity against human COLO205 cells after 48 hrs by MTT assay; format: functional, cell-based; conditions: COLO 205, 48 h
Procedure, shortened: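 Colo205 cells grown in RPMI 1640 with 10% fetal calf serum and 1% Pen-Strep at 5% CO₂, seeded at 2 × 10⁴ cells/well 24 h before treatment. Dosing used conditioned medium carrying about 100 ng/mL sPLA₂ IIA. Exposure was 24 h, then a wash and 48 h in complete medium before MTT. Reported as mean ± SD, n = 3 or more.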

[5] = Cytotoxicity against human MT3 cells after 48 hrs by MTT assay; format: functional, cell-based; conditions: MT-3, 48 h
Procedure, shortened: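 MT-3 breast cancer cells grown in RPMI 1640 with 10% fetal calf serum and 1% Pen-Strep at 5% CO₂, plated at 1 × 10⁴ cells/well 24 h ahead. Retinoids were given in DMSO/water, final DMSO ≤0.5%. Exposure was 24 h, then a wash and 48 h in complete medium before MTT. Mean ± SD, n = 3.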

[6] = Inhibition of sPLA2 from Naja mossambica mossambica by fluorescence technique

IC50 [6]	Ki [6]	SMILES	Stability [1]	IC50 (HT-29 [2])	IC50 (HT-29 [3])	Stability [4]	IC50 (COLO 205)	IC50 [5]
–	–	CCCCCCCCCCCCCCCCCC(=O)OC[C@H](COP(=O)([O-])OC[C@@H](O)CO)OC(=O)CCCCCOC(=O)/C=C(C)/C=C/C=C(C)/C=C/C1=C(C)CCCC1(C)C.[Na+]	Unstable	6 µM	> 200 µM	Unstable	12 µM	–
–	–	CCCCCCCCCCCCCCCCCC(=O)OC[C@H](COP(=O)([O-])OC[C@@H](O)CO)OC(=O)CCCCCOC(=O)c1ccc(-c2ccc(CCCCCCCC)cc2)cc1.[Na+]	Unstable	8 µM	> 200 µM	Unstable	19 µM	–
15 µM	11 µM	CC1=C(/C=C/C(C)=C/C=C/C(C)=C/C(=O)O)C(C)(C)CCC1 [TRETINOIN]	–	–	4.3 µM	–	37 µM	30 µM
–	–	CCCCCCCCCCCCCCCCCC(=O)O [STEARIC ACID]	–	–	> 200 µM	–	> 200 µM	–
8 µM	6 µM	CC1=C(/C=C/C(C)=C/C=C/C(C)=C/C(=O)OCCCCCC(=O)O)C(C)(C)CCC1	–	–	3.6 µM	–	17 µM	17 µM
–	–	CCCCCCCCCCCCCCCCCCOC[C@H](COP(=O)([O-])OC[C@@H](O)CO)OC(=O)CCCCCOC(=O)/C=C(C)/C=C/C=C(C)/C=C/C1=C(C)CCCC1(C)C.[Na+]	–	7 µM	> 200 µM	Unstable	16 µM	–
–	–	CCCCCCCCc1ccc(-c2ccc(C(=O)OCCCCCC(=O)O)cc2)cc1	–	–	> 200 µM	–	127 µM	14 µM
–	–	CCCCCCCCCCCCCCCCCCOC[C@H](COP(=O)(O)OC[C@H](O)CO)OC(=O)CCCCCCCCCCCCCCCCC	–	9 µM	> 200 µM	–	33 µM	–
–	–	CCCCCCCCCCCCCCCCCC(=O)OC[C@H](COP(=O)(O)OC[C@H](O)CO)OC(=O)CCCCCCCCCCCCCCCCC	–	25 µM	> 200 µM	–	54 µM	–
–	–	CCCCCCCCCCCCCCCCCCOC[C@H](COP(=O)([O-])OC[C@@H](O)CO)OC(=O)CCCCCOC(=O)c1ccc(-c2ccc(CCCCCCCC)cc2)cc1.[Na+]	Unstable	3 µM	> 200 µM	Unstable	7 µM	–
–	–	CCCCCCCCCCCCCCCCCC(=O)OC[C@@H](O)COP(=O)(O)OCC(O)CO (some centres not stated)	–	–	7 µM	–	22 µM	–
–	–	CCCCCCCCc1ccc(-c2ccc(C(=O)O)cc2)cc1	–	–	> 200 µM	–	> 200 µM	51 µM
–	–	CCCCCCCCCCCCCCCCCCOC[C@@H](O)COP(=O)(O)OC[C@@H](O)CO	–	–	11 µM	–	25 µM	–

From ChEMBL document CHEMBL1157134, “Liposomal formulation of retinoids designed for enzyme triggered release” (J Med Chem, 2010)
